Measured values taken from PMC3683554 (Nature structural & molecular biology, 2013).

What was measured:
[1] = system: bak−/− mouse liver mitochondria; assay: MOMP assay with cBAK mutants or SAHBq–cBAK traps and NC BID ± ABT-737; type: biochemical; conditions: 1 h incubation
cBAK = assay: Calpain protease sensitivity assay of cBAK; type: biochemical, human; conditions: 50 mM HEPES pH 7.5, 10 mM DTT, 1 µM m-calpain, 0.5 mM CaCl2, 1% CHAPS, 24°C
[2] = system: bid−/− bim−/− mouse liver mitochondria (BAK); assay: MOMP assay, cyt c release from bid−/− bim−/− mouse liver mitochondria; type: biochemical; conditions: for BAK-mediated MOMP (cyt c release), bid−/− bim−/− mitochondria: 1 h incubation, peptides up to 50 μM
Procedure, shortened: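 Enriched mitochondrial fractions purified from bid−/− bim−/− mouse liver, run in parallel with bak−/− mouse liver mitochondria. Mitochondria incubated 1 h with unstapled or hydrocarbon-stapled BH3 peptides; MOMP read as cytochrome c release.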

[3] = molecular target: calpain-proteolyzed cBAK (residues 15–186) (human) (UniProt Q16611); assay: AUC

Question: What does the source list for `CN(C)CC[C@H](CSc1ccccc1)Nc1ccc(S(=O)(=O)NC(=O)c2ccc(N3CCN(Cc4ccccc4-c4ccc(Cl)cc4)CC3)cc2)cc1[N+](=O)[O-]` [ABT-737]?
Answer: Effect of ABT-737 on MOMP activity of BH2-tethered SAHBq–cBAK traps [1]: failed to enhance; Effect of ABT-737 on MOMP activity of untethered cBAK mutants [1]: augmented

Question: With `CC[C@H](C)[C@H](NC(=O)[C@H](CO)NC(=O)[C@H](CCCNC(=N)N)NC(=O)[C@H](CC(=O)O)NC(=O)[C@H](CCSC)NC(=O)[C@H](CO)NC(=O)[C@H](CC(=O)O)NC(=O)CNC(=O)[C@@H](NC(=O)[C@H](CCC(N)=O)NC(=O)[C@H](C)NC(=O)[C@H](CC(C)C)NC(=O)[C@H](Cc1c[nH]cn1)NC(=O)[C@H](CCCNC(=N)N)NC(=O)[C@H](C)NC(=O)[C@@H](NC(=O)[C@H](CC(N)=O)NC(=O)[C@H](CCCNC(=N)N)NC(=O)[C@@H](NC(=O)[C@@H](NC(=O)[C@H](CC(=O)O)NC(=O)[C@H](CCC(=O)O)NC(C)=O)[C@@H](C)CC)[C@@H](C)CC)[C@@H](C)CC)C(C)C)C(N)=O` [BH3a] as the molecule, how does the “Calpain sensitivity of cBAK with peptide, in CHAPS” value (shortened to “Calpain sensitivity of cBAK”) (cBAK) read?
Answer: susceptible to proteolysis by calpain

Question: How did the “BAK-mediated MOMP (cyt c release), bid−/− bim−/− mitochondria” value (shortened to “BAK-mediated MOMP (cyt c release)”) [2] turn out when AEIIVECATQLRRVGDKLNFRI [NOXA/BIDf] was run?
Answer: weakly active

Question: And the “Calpain sensitivity of cBAK” value (cBAK)?
Answer: enhanced protease sensitivity

Question: What does the source list for “BID SAHBa (stapled BID BH3 peptide) (from UniProt P55957 80-101)”?
Answer: fold enhancement of BAK binding over the unstapled counterpart (BH3a) [3]: 10 fold; stoichiometry N [3]: 1

Question: For LWAAQRIGRELRRMGDEMVDSI [BAD/BIDa], which “BAK-mediated MOMP (cyt c release)” value [2] is on record?
Answer: weakly active

Question: What about the “Calpain sensitivity of cBAK” value (cBAK) of the same molecule?
Answer: enhanced protease sensitivity

Question: Which “BAK-mediated MOMP (cyt c release)” value [2] does the source give for “LWAAQRYGRELRXMSDXFVDSF (sidechain bridge or staple) [BAD SAHB]” here?
Answer: unable to robustly activate BAK

Question: Which results are given for NLWAAQRYGRELRRMSDKFVDSFKK [BADa]?
Answer: BAK-mediated MOMP (cyt c release), bid−/− bim−/− mitochondria [2]: largely inactive; Calpain sensitivity of cBAK with peptide, in CHAPS (cBAK): unable to activate cBAK

Question: PAELEVECATQLRRFGDKLNFRQKLL [NOXAa] was tested. Which “BAK-mediated MOMP (cyt c release)” value [2] did it give?
Answer: largely inactive

Question: What about the “Calpain sensitivity of cBAK” value (cBAK) of the same molecule?
Answer: unable to activate cBAK

Question: For “QPSPARAPAELEVECATQLRXFGDXLNFRQ (sidechain bridge or staple) [NOXA SAHB]”, which “BAK-mediated MOMP (cyt c release)” value [2] is on record?
Answer: unable to robustly activate BAK

Question: What about the “BAK-mediated MOMP at the highest concentration tested” value ([2]; highest concentration tested) of the same molecule?
Answer: weak BAK-mediated MOMP
